Experimental data gathered from unrelated publications.
Each line is one published result; the experiments were not run side by side. pIC50: −log10 of the molar value. Converted amounts (≈) assume the structure as drawn.

O=C(CCc1ccccc1)Nc1ncccn1 has an MIC80 of over 100 µM (Candida albicans; microbial growth; 48 h).
O=c1ccc2nc3ccc(OCc4ccc([N+](=O)[O-])o4)cc3oc-2c1 gave an MIC of over 32 µg/mL (Enterococcus faecium; microbial growth; 24 h).
CC(=O)N1CCN(c2ccc(OCC3COC(Cn4ccnc4)(c4ccc(Cl)cc4Cl)O3)cc2)CC1 (centres unmarked) gave an MFC of over 64 µM (Candida albicans; microbial killing, broth dilution; 58288; 48 h).
Cc1cnc(NC(=O)/C=C/c2cccs2)nc1 gave an MIC80 of 25 µM (≈ 6.13 µg/mL) (Candida albicans; microbial growth; 48 h).
OC(Cn1cncn1)(Cn1cncn1)c1ccc(F)cc1F has an MIC of 2 µg/mL (≈ 6.53 µM) (Candida albicans; microbial growth, broth dilution; ATCC60193).
The MIC of O=c1ccc2nc3ccc(O)cc3oc-2c1 is reported as over 32 µg/mL (Enterococcus faecium; microbial growth; 24 h).
N.N.[Cl][Pt][Cl] gave a pIC50 of 4.25 (CCD 19Lu; cell growth or viability, MTT; 72 h).
For OC(Cn1cncn1)(Cn1cncn1)c1ccc(F)cc1F, the MFC was over 64 µM (Candida albicans; microbial killing, broth dilution; SP3903; 48 h).
